Data published in ChEMBL document CHEMBL4043282, “Discovery of the First Potent, Selective, and Orally Bioavailable Signal Peptide Peptidase-Like 2a (SPPL2a) Inhibitor Displaying Pronounced Immunomodulatory Effects In Vivo” (J Med Chem, 2018).
≈ marks a conversion by molar mass, not a printed value. Calls of active or inactive are those of the source. The calls are words filed in the database; no cut-off is given here.

How the values were obtained:
Mus musculus [1] = assay: Dose normalized drug uptake in Balb/c mouse at 5 mg/kg, iv by LC/MS/MS analysis; type: ADME, organism-based; conditions: in vivo
Rattus norvegicus = assay: Dose normalized drug uptake in Wistar rat at 10 mg/kg, po bid measured up to 7 hrs by LC/MS/MS analysis; type: ADME, organism-based, Wister; conditions: in vivo
[2] = target: T1, Signal peptide peptidase-like 2A (Mus musculus, UniProt Q9JJF9); assay: Inhibition of mouse SPPL2a expressed in human U2OS cells using EGFP-labeled TNFalpha (1 to 77 residues) NLS as substrate after 24 hrs by Hoechst staining based high content imaging assay; type: cell-based
T1 sequence (Q9JJF9 whole entry): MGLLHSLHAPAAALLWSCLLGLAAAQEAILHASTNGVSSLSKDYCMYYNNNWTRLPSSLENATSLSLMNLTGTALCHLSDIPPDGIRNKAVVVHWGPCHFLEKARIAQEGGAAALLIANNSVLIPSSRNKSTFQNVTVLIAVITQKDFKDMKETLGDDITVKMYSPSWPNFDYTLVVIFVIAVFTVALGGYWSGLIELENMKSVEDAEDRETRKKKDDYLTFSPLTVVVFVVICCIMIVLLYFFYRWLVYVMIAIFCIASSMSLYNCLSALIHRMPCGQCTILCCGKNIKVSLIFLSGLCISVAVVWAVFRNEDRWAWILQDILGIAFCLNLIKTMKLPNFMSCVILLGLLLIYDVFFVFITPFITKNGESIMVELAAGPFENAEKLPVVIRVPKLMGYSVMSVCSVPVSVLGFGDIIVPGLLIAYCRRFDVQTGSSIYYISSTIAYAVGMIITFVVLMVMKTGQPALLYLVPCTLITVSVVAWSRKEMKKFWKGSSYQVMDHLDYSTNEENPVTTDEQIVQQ
Method in brief: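 Stable U-2 OS lines expressing human SPPL2a, SPPL2b or SPP constitutively (mouse SPPL2a line analogous, mouse TNFα(aa1-77)-NTF-EGFP-NLS) with doxycycline-inducible EGFP substrate. 3000 cells/well, 3−4 h, then 11-point inhibitor 100 μM to 1 nM, 0.9% DMSO, 5 μg/mL doxycycline, 24 h 37 °C. PFA fixed, Hoechst nuclei; nuclear minus cytoplasmic EGFP intensity; inhibition vs 0.5 μM reference and DMSO; IC50 by nonlinear regression.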

[3] = target: T2, Signal peptide peptidase-like 2A (Rattus norvegicus, UniProt D3ZNG3); assay: Inhibition of rat SPPL2a expressed in human U2OS cells using EGFP-labeled TNFalpha (1 to 77 residues) NLS as substrate after 24 hrs by Hoechst staining based high content imaging assay; type: cell-based
T2 sequence (D3ZNG3 whole entry): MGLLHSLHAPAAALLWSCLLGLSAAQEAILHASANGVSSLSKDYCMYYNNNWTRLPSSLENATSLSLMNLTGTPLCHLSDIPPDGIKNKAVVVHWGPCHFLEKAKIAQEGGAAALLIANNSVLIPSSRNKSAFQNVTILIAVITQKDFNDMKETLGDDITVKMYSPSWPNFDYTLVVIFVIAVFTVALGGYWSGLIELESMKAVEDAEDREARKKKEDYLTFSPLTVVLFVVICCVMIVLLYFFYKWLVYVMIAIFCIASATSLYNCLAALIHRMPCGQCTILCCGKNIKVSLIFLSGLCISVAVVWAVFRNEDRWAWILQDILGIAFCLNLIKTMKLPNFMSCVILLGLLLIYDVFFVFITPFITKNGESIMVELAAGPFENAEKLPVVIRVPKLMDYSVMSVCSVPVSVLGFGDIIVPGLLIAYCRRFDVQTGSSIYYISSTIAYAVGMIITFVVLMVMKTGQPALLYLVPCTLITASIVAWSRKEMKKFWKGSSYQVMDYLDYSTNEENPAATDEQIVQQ
Method in brief: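 Stable U-2 OS line with constitutive rat SPPL2a and doxycycline-inducible rat TNFα(aa1-77)-NTF–EGFP-NLS; 3000 cells/well, 3–4 h at 37 °C, then inhibitor in doxycycline medium, 11-point, 100 μM–1 nM final (0.9% DMSO, 5 μg/mL doxycycline), 24 h. PFA fixation, Hoechst nuclei; nuclear minus cytoplasmic-ring EGFP intensity. Normalised to DMSO and reference-inhibitor controls; IC50 by nonlinear regression.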

Salmonella typhimurium = assay: Genotoxicity in Salmonella typhimurium by Ames test; type: toxicity; conditions: salmonella enterica subsp. enterica serovar typhimurium
[4] = Drug uptake in Lewis rat spleen at 10 mg/kg, po bid after 24 hrs by LC/MS/MS analysis; type: ADME, organism-based; conditions: read-out: Drug uptake
[5] = Drug uptake in Lewis rat spleen at 3 mg/kg, po bid after 24 hrs by LC/MS/MS analysis; type: ADME, organism-based; conditions: read-out: Drug uptake
[6] = Drug uptake in Lewis rat spleen at 1 mg/kg, po bid after 24 hrs by LC/MS/MS analysis; type: ADME, organism-based; conditions: read-out: Drug uptake
Mus musculus [7] = assay: Immunomodulatory activity in mouse assessed as reduction in transition T2 B cells in splenocyte at 3 to 30 mg/kg administered via oral gavage bid at 8 and 16 hrs dosing interval between first and second dose respectively for 11 days measured 16 hrs post last dose on day 12 by flow cytometry; type: functional, organism-based
Method in brief: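 Mice gavaged with compound in 0.5% MC:0.5% Tween or PEG:D5W 3:1. Spleens dissociated in GentleMACS, filtered at 40 μm, ACK red-cell lysis, counted; 1 × 10^6 splenocytes stained 30 min on ice in HBSS/2% FBS/5 mM EDTA with antimouse panels for B-cell subsets (B220, CD21, CD23, IgM, IgD) or dendritic cells (PDCA1, CD11c, MHCII, lineage markers); analyzed on Fortessa flow cytometer.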

Mus musculus [8] = assay: Immunomodulatory activity in mouse assessed as reduction in myloid dendritic cells in splenocyte administered via oral gavage bid at 8 and 16 hrs dosing interval between first and second dose respectively for 11 days measured 16 hrs post last dose on day 12 by B220 staining based flow cytometry; type: functional, cell-based
[9] = target: T3, Signal peptide peptidase-like 2A (Mus musculus) (UniProt Q9JJF9); conditions: 2 uM
T3 sequence (whole entry): T1 sequence (Q9JJF9 whole entry)

[10] = target: T3, Signal peptide peptidase-like 2A (Mus musculus); conditions: 2 uM; remark: listed apart in the source
[11] = Equilibrium solubility of the compound at pH 6.8 after 24 hrs by saturation shake flask based UV-HPLC method; type: physicochemical; conditions: buffer
[12] = target: T3, Signal peptide peptidase-like 2A (Mus musculus); assay: Reversible inhibition of SPPL2a in mouse A20 cells assessed as increase in CD74/p8 accumulation at 2 uM preincubated for 16 hrs followed by compound wash out measured up to 2 hrs by Western blot method; type: cell-based
Mus musculus [13] = assay: In vivo inhibition of mouse gamma-secretase assessed as effect on Hes1 mRNA level in jejunum up to 100 mg/kg, po administered as single dose by RT-PCR method; type: organism-based
Method in brief: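 Thymus and jejunum excised into RNALater, 4 °C overnight, washed, frozen at −80 °C; total RNA from 10 mg tissue by MagNA Pure LC; Hes1 measured by TaqMan real-time PCR; significance by two-tailed heteroscedastic Student's t-test.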

Mus musculus [14] = assay: In vivo inhibition of SPPL2a in mouse assessed as increase in CD74/p8 accumulation in splenocytes at 10 to 100 mg/kg, po administered as single dose measured after 4 hrs by Western blot method; type: functional, organism-based

Row | Druguptake/dose (Mus musculus [1]) | Druguptake/dose (Rattus norvegicus) | IC50 [2] | IC50 [3] | concentration at 24 h [4] | concentration at 24 h [5] | concentration at 24 h [6] | inhibition [9] | inhibition [10] | solubility thermodynamic at 24 h [11] | inhibition [12] | SMILES | Activity (Salmonella typhimurium) | Activity (Mus musculus [7]) | Activity (Mus musculus [8]) | Activity (Mus musculus [13]) | Activity (Mus musculus [14])
1 | 264 nM | 421 nM | 180 nM | 56 nM | 2400 nM | 860 nM | 330 nM | 50% | inactive | – | – | Cc1ncc(F)cc1NC(=O)C[C@H](C(=O)N[C@@H]1C(=O)N2CC3(CC3)CN2C(=O)c2ccccc21)C1CC1 | Non-Toxic | Active | Dose-dependent effect | – | –
2 | – | – | – | – | – | – | – | – | – | 263 µM (≈ 111 µg/mL) | Active | Cc1ccccc1NC(=O)C[C@@H](C)C(=O)N[C@@H]1C(=O)N2CCCN2Cc2ccccc21 | – | – | – | Non-Toxic | Active
